Assay results taken from ChEMBL document CHEMBL4513216, “Probing the Open Global Health Chemical Diversity Library for Multistage-Active Starting Points for Next-Generation Antimalarials” (ACS Infect Dis, 2020).

assay: Toxicity liver stage against HepG2, at 10uM; format: cell-based; design: test concentration 10 uM, cell line HepG2-A16-CD81EGFP; conditions: human, HepG2-A16-CD81EGFP cells; read-out: INHIBITION
In short: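 Uninfected HepG2-A16-CD81EGFP cells, 3 × 10^3 per well, 1536-well, plated on prespotted compound at 10 μM final, parasite-free screening media added to match infected plates; puromycin 10 μM positive, DMSO 0.5% negative; run in parallel with 48 h PbLuc assay at 37 °C, 5% CO2; viability by CellTiter-Glo luminescence, normalized to controls.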

Row | Structure (SMILES) | cytotoxicity at 10 µM [%]
1 | CCCc1cc(=O)[nH]c(-n2nc(-c3cccs3)cc2N)n1 | 11.2
2 | c1cc(-c2ccc3c(c2)C2(CCNCC2)CC3)ccn1 | 56.9
3 | O=C(NCC1CC1)C12CC(CN1Cc1nccs1)C2 | -4.6
4 | O=C([C@H]1C[C@H]2OCC[C@H]2N(CC2CC2)C1)N1CCCC1 | -0.542
5 | O=C(Nc1ccccc1F)c1nn(C2CCS(=O)(=O)C2)c2c1CCCC2 (stereo not given) | 6.17
6 | O=C(NCCCN1CCCCC1)c1ccc(-n2ccc3ccccc32)s1 | -6.19
7 | CC(C(=O)NC1CCN(C)CC1)n1nc(C(F)(F)F)c(Cl)c1C1CC1 (stereo not given) | -8.17
8 | Cc1cc2c(cc1Cl)C=CC1(CCN(CC(=O)N3CCCC3)CC1)O2 | -8.05
9 | CCOc1ccc(CN2CCCC(c3cc4ncccc4[nH]3)C2)cc1 (stereo not given) | 1.18
10 | Fc1ccc(CN2CCCC(c3cc4ncccc4[nH]3)C2)cc1 (stereo not given) | -1.87
11 | Cc1cc2c(=O)n3c(nc2s1)CCN(C(=O)c1sc(C)nc1C)CC3 | -0.579
12 | CN1CCC(c2cccc(Cc3ccc(C(F)(F)F)cc3)n2)CC1 | 3
13 | CN(C(=O)Nc1ccncc1)C1CCN(c2ccc(Cl)cc2)CC1 | 1.44
14 | O=C(CCn1cncn1)NCC1CCS(=O)(=O)C1 (stereo not given) | -48.3
15 | O=C(Nc1cncc(Br)c1O)c1ccon1 | 15.4
16 | CCc1nnc(CNc2ccc(CC(=O)N3CCSCC3)cc2)o1 | 7.37
17 | CC(OCC1CC1)C(=O)Nc1cccc(C(=O)Nc2ccncc2)c1 (stereo not given) | 7.12
18 | COc1ccc2c(c1)OCC(CNC1CCc3nc(C)nn3C1)=C2 (stereo not given) | 1.84
19 | CC(C)(C)n1ncc(NCC(O)c2ccc(F)c(F)c2)c(Cl)c1=O (stereo not given) | 54.1
20 | COc1ccc(C)cc1CN1CCn2cccc2C1C (stereo not given) | 18.3
21 | COc1ccsc1C(=O)NC1CCN(c2cccc(F)c2)CC1 | 18.3
22 | CC(C)CCN(C(=O)Nc1cccc(C(=O)N(C)C)c1)C1CC1 | -14.2

Row | Structure (SMILES) | cytotoxicity at 10 µM [%]
23 | CN(CCOc1ccccc1)C(=O)Nc1cccn(C)c1=O | -11.3
24 | COCC(=O)NC(C)c1sc(-c2ccccc2F)nc1C (stereo not given) | 5.41
25 | CC(C)c1ccc(/C=C/CC(=O)NC2CCN(C(N)=O)CC2)cc1 | 7.1
26 | N#Cc1c(Cl)nsc1NCc1ccnc(OCC(F)(F)F)c1 | 12.5
27 | CC(Cn1ccnc1)NC(=O)N(C)Cc1ccco1 (stereo not given) | -0.687
28 | Cc1cc(CN(C)CCN(C)c2ccccc2)no1 | -4.65
29 | CCSCCC(C)N(C)C(=O)c1ccc(C)o1 (stereo not given) | -3.75
30 | CCNc1ccnc(CN2CCCC2C(=O)Nc2nccs2)c1 (stereo not given) | 4.32
31 | CCCC1CCCN(C(=O)Nc2cccnc2OC)CC1 (stereo not given) | 4.52
32 | Cc1cnn(CCNCc2ccc(OCc3cscn3)cc2)c1 | -5.48
33 | Cc1cccc2c1OCCCC2NCc1nnc2n1CCCCC2 (stereo not given) | -0.699
34 | Cc1nn(C)c(N(C)C)c1CNCC(O)COc1cccc(F)c1 (stereo not given) | 6.2
35 | COc1ccc(-c2nnc(SC(C)C(=O)NC(C)(C)C)[nH]2)c(OC)c1 (stereo not given) | 66.5
36 | CC(Cn1cccn1)NCc1nc(-c2cccnc2)no1 (stereo not given) | -0.813
37 | CCOCc1ccccc1NC(=O)NCC(C)(O)c1cc(C)oc1C (stereo not given) | -1.48
38 | CCNC(=O)CN(CC)C(=O)Cc1csc(C(C)C)n1 | 1.29
39 | COc1cccc(CNc2cc(C)nc(-c3ccncc3)n2)c1OC | 46.5
40 | O=S(=O)(N1CCCC1)N1CCc2sccc2C1 | 1.7
41 | CN(Cc1cccnc1)C(CO)c1cccc(Br)c1 (stereo not given) | -5.37
42 | CC(Nc1ccc(F)cc1)c1nnnn1-c1ccccc1 (stereo not given) | 1.81
43 | CC(SCC(=O)N(C)CC(=O)NC1CC1)c1ccccc1F (stereo not given) | -2.49
44 | NCc1ccnc(Oc2ccc(F)cc2)c1 | 12.4

Row | Structure (SMILES) | cytotoxicity at 10 µM [%]
45 | CN(Cc1c(F)cccc1Cl)C(=O)CN(C)C1CCc2ccccc21 (stereo not given) | 11.3
46 | CCN(c1ccc(C(=O)NCc2cc[nH]n2)cc1)C(C)C | 11.9
47 | COCCCN1CCCN(C(C)C(=O)Nc2cccc(I)c2)CC1 (stereo not given) | -8.34
48 | CCc1nc(CN2CCCN(c3ncnc4ccccc34)CC2)no1 | 43.6
49 | CC(NC(=O)c1cc(-c2cccc(Cl)c2)no1)C(=O)N1CCCC1 (stereo not given) | 3.59
50 | CS(=O)(=O)N1C[C@H]2CN(CC3CC3)C(=O)[C@H]2C1 | 6.53
51 | O=C1CO[C@@H]2CN(S(=O)(=O)c3ccc(F)cc3)C[C@H]2N1 | 4.59
52 | CC(C)N1CCCN(c2nc(-c3cccnc3)nc3c2cnn3C)CC1 | 28.2
53 | Cc1nonc1-c1nc(C(C)C)nn1-c1ccc2c(c1)OCO2 | -6.9
54 | CN(Cc1ccc(-n2cccn2)cc1)c1cc(N)nc(N)n1 | 86.7
55 | CCc1nc(C)cc(N2CCCC(C(=O)c3ccc(OC)cc3C)C2)n1 (stereo not given) | 9.99
56 | CCN(CC)C(=O)[C@@H]1C[C@@H](n2cc(-c3ccccn3)nn2)CN1 | 9.63
57 | Cc1ccc2cc(C3(O)CCN(C(=O)CSC(C)C)CC3)ccc2n1 | 22
58 | CC(C)c1nc(CN2CCc3onc(-c4cccc(F)c4)c3C2)no1 | 5.56
59 | CCN1CCCC1CN(Cc1ccon1)CC1CCN(CCOC)CC1 (stereo not given) | -0.525
60 | c1ccc(C2CCCN(c3ncnc4c3CCNC4)CC2)cc1 (stereo not given) | 58.5
61 | Cc1noc(-c2ccnc(Oc3cccc(CN4CCCC4)c3F)c2)n1 | -7.07
62 | Cc1cc2c(N3CCCC(OCc4cccnc4)C3)ncnc2s1 (stereo not given) | 39
63 | O=C(NC1CCCCC1)N1CCC(n2cc(-c3ccccn3)nn2)CC1 | 4.49
64 | CC(C)CCC1=NC2(CCN(C(=O)CN3CCCC3=O)CC2)C(=O)N1 | -3.07
65 | Cc1nc(C)c(-c2ccn(CC(=O)Nc3cnn(C)n3)n2)s1 | 74
66 | COc1cc(N2CCCC(CO)(Cc3ccccc3F)C2)ncn1 (stereo not given) | 45.7

Row | Structure (SMILES) | cytotoxicity at 10 µM [%]
67 | O=C(c1coc(COc2cccc3cnccc23)n1)N1CCCCCC1 | -128
68 | CCCc1nc(C)c(CNc2nc(C)nc3onc(C)c23)s1 | 1.6
69 | CCCN(Cc1nc2ccccc2[nH]1)Cc1ccccc1OC | -39.6
70 | CC1(C)CNC(=O)c2nc(CCCN3CCCC3)[nH]c2C1 | -12.4
71 | CCCn1ncc(CN2CCCC(C(=O)c3ccc(SC)cc3)C2)c1C (stereo not given) | -3.25
72 | Cc1csc2ncnc(N3CCC(Cn4cc(C(C)(C)O)nn4)CC3)c12 | 49.2
73 | CCSc1ncc(CN2CCC(O)(CN3CCOCC3)C(C)(C)C2)cn1 (stereo not given) | 7.49
74 | OCC1(CCOc2ccccc2)CCCN(c2ccc(Cl)cn2)C1 (stereo not given) | 7.52
75 | COC(=O)N1CCCCC1C(=O)N1CCN(c2cccnc2)CC1 (stereo not given) | -10.6
76 | CN(C)C(=O)c1ccc(C2CCCN2C(=O)c2cccc3c2OCC3)s1 (stereo not given) | 4.1
77 | COc1cccc(CCC2CCCN(C(=O)c3n[nH]c4c3CCC4)C2)c1 (stereo not given) | 4.48
78 | COc1ccccc1CN(C)c1nccc(-c2cn(C)nc2C)n1 | 53.8
79 | CSCC(=O)N1CCCN(c2ccccc2C)CC1 | 8.14
80 | Cc1ncc(C)c(N2CCCC(CO)(Cc3cccc(Cl)c3)C2)n1 (stereo not given) | 59.4
81 | Cc1nc(N2CC[C@@H](NC(=O)c3cnccn3)[C@H](O)C2)c2ccsc2n1 | 38.6
82 | CCCOc1ccc(CNc2cncc(-n3cccn3)n2)cc1 | 11.7
83 | CCCc1ccc(S(=O)(=O)Nc2ccc(=O)n(C)c2)cc1 | 43.5
84 | CC(C)OCc1cccc(CNc2cnn(C)c(=O)c2Cl)c1 | 29.5
85 | c1nc(N2CCCC(Cn3cncn3)C2)c2sccc2n1 (stereo not given) | 6.74
86 | CC1CN(CC2CCCC2)CCN1c1ccc2nncn2n1 (stereo not given) | 6.36
87 | c1ccc2sc(CN3CCOC(Cn4cncn4)C3)nc2c1 (stereo not given) | -0.489
88 | O=C(O)CCC(=O)N1CCN(CC2CC2)c2ncccc2C1 | -101

Row | Structure (SMILES) | cytotoxicity at 10 µM [%]
89 | CNC(=O)[C@@H]1C[C@H]2CN(Cc3c(C)noc3C)C[C@H]2N1C(C)C | -107
90 | CN(C)CCOCC1CN(Cc2cccc(F)c2)Cc2nccn2C1 (stereo not given) | -131
91 | c1ccc(-c2ccc(C3CNCCO3)nc2)cc1 (stereo not given) | 2.36
92 | CCn1ncc2c1C(COCC1CC1)CN(c1ccc(C)nn1)C2 (stereo not given) | 11.4
93 | Cc1cccc(CN2CCO[C@H]3[C@@H](OCc4ccncc4)CC[C@@H]32)n1 | -85.4
94 | O=C(NC1CCC1)[C@@H]1C[C@@H]2CCN(CCc3ccccc3)C[C@H]2O1 | -72.7
95 | O=C(c1ccco1)N1CC[C@@H]2O[C@@H](COCCN3CCCC3)CC[C@@H]21 | -76.8
96 | COc1ccc(CN2C[C@@H]3OCCN(CCN4CCCC4)[C@@H]3C2)cc1 | -82.4
97 | Clc1cccc(C[C@@H]2NCCC[C@@H]2Nc2ccccc2)c1 | 89.3
98 | N#Cc1ccc(N2CCCC3(CCN(c4cccnc4)CC3)C2)cc1 | 55.5
99 | O=S1(=O)c2ccccc2C2(CCN(Cc3ccccc3)C2)N1CC1CC1 (stereo not given) | 16.3
100 | Cc1csc(NC(=O)c2cnc(C3CCCN3)cn2)n1 (stereo not given) | -41
101 | O=S(=O)(c1cccs1)N1CCCC2(COCCN(c3cccnc3)C2)C1 (stereo not given) | -78.5
102 | COc1cccc(CN2CCc3nc(C(=O)NCC(C)C)sc3CC2)c1 | 16.8
103 | Cc1noc(C)c1CN1Cc2ccnn2CC(C(=O)NCC2CC2)C1 (stereo not given) | -69.2
104 | COc1cc(N2C[C@H]3CN(Cc4ccccn4)C[C@H]3C2)ncn1 | -96.3
105 | c1ccc2c(c1)N(CC1CCOC1)CC21CCN(c2cnccn2)CC1 (stereo not given) | -94.7
106 | Cc1ccc(CN2CCOC3(CCCN(c4cccc(F)c4)C3)C2)o1 (stereo not given) | -70
107 | O=C1CC[C@H]2[C@H](CCN2S(=O)(=O)C2CC2)N1CCN1CCCC1 | -88.9
108 | CC(C)C[C@H](N)C(=O)N1CCSc2ccccc2C1 | 0.318
109 | c1cnc(N2CCC3(CC2)CN(CC2CC2)c2ccccc23)nc1 | 19.9
110 | CC(C)CS(=O)(=O)N1C[C@@H]2C[C@H](C(=O)N3CCOCC3)[C@H](C1)O2 | -2.71
